This is a sample that favours compounds with a hit; in the whole collection about 1.6% have one here.
DDE Tn6 FP inh – DD(E)-Tn6 binding inhibition, primary FP screen; P02675; 370,000 compounds, 0.21% hits; inhibition, % at 8.3 µM; Fibrin DD(E) TRITC-Tn6 fluorescence polarization displacement;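 active = inhibition above a per-campaign cutoff: mean of compounds within control limits plus 3 SD, cut at about 15% in these data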;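 note: 0% = median of all compound wells on the plate and 100% = blocking peptide control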
MT1-MMP act inh – inhibitors of human MT1-MMP activation; AID 651647; P50281; GFP/RFP ratio change, % at 20 µM; HT1080 RFP-PRO-GFP cells, GFP/RFP ratio fluorescence, overnight; percent of plate control window, DMSO zero; 360,000 compounds, 0.061% hits;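 active = GFP/RFP ratio change of at least 30% with cell ATP level not reduced by more than half and red fluorescence within 50% of control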
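Assay system: HT1080 RFP-PRO-GFP cells | Dosing: 20 µM single dose, 1% DMSO | Incubation: Cells overnight before dosing, compound overnight, 37 °C, 5% CO2 | Evaluation: GFP/RFP fluorescence ratio | Control set: DMSO-only wells and HT1080 RFP-L50D-GFP cell wells as references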
ADAM17 inh – inhibits human ADAM17; recombinant ADAM17, EDANS/DABCYL FRET peptide cleavage; inhibition, % at 6.95 µM; 370,000 compounds, 0.83% hits; AID 720648;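 active = inhibition above the mean of compounds lying between control limits plus 3 SD, set per campaign, cut at about 8.5% in these data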;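 note: 0% = DMSO-only wells as the low control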
ADAM10 inh – inhibitors of human ADAM10; O14672; recombinant ADAM10, EDANS/DABCYL FRET peptide cleavage, 3 h; inhibition, % at 7 µM; 370,000 compounds, 0.62% hits; AID 720582;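 active = inhibition above a per-campaign cutoff equal to the mean of compounds falling between control-based bounds plus 3 SD, cut at about 20% in these data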;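 note: 0% = DMSO wells while the 100% control is not disclosed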
Target sequence (O14672 214-748 limits assumed): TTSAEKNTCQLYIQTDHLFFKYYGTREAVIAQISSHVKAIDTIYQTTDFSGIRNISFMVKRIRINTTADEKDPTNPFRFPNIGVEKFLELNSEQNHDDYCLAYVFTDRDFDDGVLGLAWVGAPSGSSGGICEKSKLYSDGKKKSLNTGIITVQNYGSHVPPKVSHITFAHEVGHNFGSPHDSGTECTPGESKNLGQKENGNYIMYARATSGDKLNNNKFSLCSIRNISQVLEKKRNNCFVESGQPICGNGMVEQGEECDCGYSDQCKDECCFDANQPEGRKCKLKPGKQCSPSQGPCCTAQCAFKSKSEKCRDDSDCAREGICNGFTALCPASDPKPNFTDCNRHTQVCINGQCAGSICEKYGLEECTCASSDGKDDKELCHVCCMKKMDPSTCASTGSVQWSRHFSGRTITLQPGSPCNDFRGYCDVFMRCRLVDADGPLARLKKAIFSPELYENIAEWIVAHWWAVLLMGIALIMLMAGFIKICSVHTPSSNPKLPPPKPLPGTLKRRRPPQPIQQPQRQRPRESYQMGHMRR
DDE Tn7 FP inh – DD(E)-Tn7 binding inhibition, primary FP screen. P02675. FP displacement of FITC-Tn7 peptide from fibrin DD(E); 0% = median of compound wells per plate. inhibition, % at 8.3 µM. 370,000 compounds, 0.13% hits. AID 720508;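 active = inhibition above the mean of compounds falling within the control limits plus 3 SD of them, cut at about 14% in these data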;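 note: 0% = plate median of compound wells and 100% = 10 µM Aha-Tn7 peptide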
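Assay system: human fibrin DD(E) protein / Input: 2 µM fibrin DD(E) / Benchmarks: high control of 10 µM Aha-Tn7 peptide / Measured by: fluorescence polarization of the labelled Tn7 tracer / Medium: Tris buffer with calcium and detergent, pH 7.8 / Timing: 10 min compound pre-incubation, 3 h probe incubation at room temperature / Repeats: one replicate per compound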
ADAM10 counter – ADAM10 inhibition, counter-screen for ADAM17 exosite hits; shares compounds with ADAM17 inh; recombinant ADAM10, EDANS/DABCYL FRET peptide cleavage, 3 h; inhibition, % at 6.95 µM; 2,900 compounds, 47% hits; AID 743256;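 active = mean inhibition over the triplicate runs exceeds the activity threshold set in the earlier primary screen, cut at about 20% in these data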;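 note: 0% = DMSO wells and 100% = marimastat wells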
ADAM17 confirm – human ADAM17 inhibition, confirmation | 2,900 compounds, 65% hits | recombinant ADAM17, EDANS/DABCYL QFRET peptide cleavage | shares compounds with ADAM17 inh | inhibition, % at 6.95 µM;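 active = mean inhibition across replicates above the hit cutoff set in the primary screen, cut at about 8.5% in these data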;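 note: 0% = DMSO wells and 100% = marimastat wells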
Active calls of the source: *.

How did C[C@H]1[C@@H](OC(=O)NCc2ccc(Cl)cc2)CC[C@@]23CCCN2C(=O)CCC[C@@H]13 do in these assays?
DDE Tn6 FP inh: -3.0; ADAM17 inh: -7.0; ADAM10 inh: -7.2; DDE Tn7 FP inh: -2.4

Results for Cc1ccc(C)c(NC(=O)CNS(=O)(=O)c2ccc3[nH]c(=O)oc3c2)c1 ?
DDE Tn6 FP inh: -2.8; ADAM17 inh: -2.3; ADAM10 inh: -5.2; DDE Tn7 FP inh: 6.2

What do the screens show for `CN1/C(=C/C(=O)C2CCC2)Sc2ccccc21`?
DDE Tn6 FP inh: -7.2; MT1-MMP act inh: 11.4; ADAM17 inh: 11.6*; ADAM10 inh: 13.7; DDE Tn7 FP inh: -11.4; ADAM10 counter: 7.5; ADAM17 confirm: 8.2

How did CCCCN(CC)C(=O)c1cc2cc3ccc(OC)cc3nc2o1 do in these assays?
DDE Tn6 FP inh: -5.3; ADAM17 inh: -372.2; ADAM10 inh: inactive; DDE Tn7 FP inh: 3.7

What do the screens show for `CC1(Cc2ccc(OC(F)(F)F)cc2)C(=O)Nc2c(Cl)ccc(Cl)c21` (configuration not stated)?
DDE Tn6 FP inh: 4.7; MT1-MMP act inh: -10.1; ADAM17 inh: 9.7*; ADAM10 inh: 15.6; DDE Tn7 FP inh: 5.4; ADAM10 counter: 30.6*; ADAM17 confirm: 15.3*

How did Cc1ccc2c(c1)/C(=C/c1ccccc1C)C(=O)N2 do in these assays?
DDE Tn6 FP inh: -0.1; MT1-MMP act inh: -2.7; ADAM17 inh: 2.0; ADAM10 inh: -0.1; DDE Tn7 FP inh: -1.3

Results for O=c1cc(CN2CCCC2)c2ccccc2o1 ?
DDE Tn6 FP inh: 1.0; ADAM17 inh: -6.6; ADAM10 inh: -9.4; DDE Tn7 FP inh: 8.1

Results for Cc1ccc(NC(=O)CSc2nnc3ccc(-c4ccncc4)nn23)cc1 ?
DDE Tn6 FP inh: -1.4; MT1-MMP act inh: -5.2; ADAM17 inh: -0.4; ADAM10 inh: -0.3; DDE Tn7 FP inh: 4.8

How did COc1ccc2nc(Nc3ccc4c(c3)OCO4)sc2c1 do in these assays?
DDE Tn6 FP inh: -9.9; MT1-MMP act inh: -0.5; ADAM17 inh: 9.8*; ADAM10 inh: 16.6; DDE Tn7 FP inh: -7.2; ADAM10 counter: 8.2; ADAM17 confirm: 6.9

What do the screens show for `Cc1cc(=O)oc2cc(NS(=O)(=O)c3ccccc3)ccc12`?
DDE Tn6 FP inh: -1.9; MT1-MMP act inh: 1.3; ADAM17 inh: inactive; ADAM10 inh: inactive; DDE Tn7 FP inh: 2.9

Results for Cc1cc(NS(=O)(=O)c2ccc(NC(=O)CSc3nc4sc(C)c(C)c4c(=O)n3Cc3ccco3)cc2)nc(C)n1 ?
DDE Tn6 FP inh: -7.9; ADAM17 inh: 3.1; ADAM10 inh: 4.6; DDE Tn7 FP inh: 1.5

What do the screens show for `Cc1ccc(Cn2nnc3c2-c2cc(F)ccc2S(=O)(=O)N(C(C)(C)C)C3)cc1`?
DDE Tn6 FP inh: -3.2; ADAM17 inh: 9.5*; ADAM10 inh: 18.3; DDE Tn7 FP inh: -10.8; ADAM10 counter: 23.0*; ADAM17 confirm: 10.7*

How did COc1ccc(CCN(C(=O)C(F)(F)F)C(C(=O)NC2CCCCC2)c2ccc(C)s2)cc1 (configuration not stated) do in these assays?
DDE Tn6 FP inh: -2.4; MT1-MMP act inh: 3.3; ADAM17 inh: 9.1*; ADAM10 inh: 3.2; DDE Tn7 FP inh: -0.4; ADAM10 counter: -2.2; ADAM17 confirm: 0.7

How did CCCc1c(-c2ccc(F)cc2F)ncn1Cc1cccc(-c2ccccc2)c1 do in these assays?
DDE Tn6 FP inh: -3.9; MT1-MMP act inh: -2.2; ADAM17 inh: 16.1*; ADAM10 inh: 14.4; DDE Tn7 FP inh: -6.5; ADAM10 counter: 1.5; ADAM17 confirm: 5.5

What do the screens show for `CCCCCCSc1cccc(-c2nc3cc(C)ccn3c2NCc2ccccc2)c1`?
DDE Tn6 FP inh: 1.5; MT1-MMP act inh: 4.3; ADAM17 inh: -36.8; ADAM10 inh: -105.7; DDE Tn7 FP inh: 9.2

Screening data (PubChem BioAssay)
